{"source": "ChEMBL document CHEMBL4339251", "about": "“Prenylated Bibenzyls from the Chinese Liverwort Radula constricta and Their Mitochondria-Derived Paraptotic Cytotoxic Activities” (J Nat Prod, 2019)", "key": {"A549 [1]": {"system": "A549", "test": "Induction of apoptosis in human A549 cells assessed as early apoptotic cells at 10 uM by annexinV-FITC and propidium iodide staining based flow cytometric analysis (reference value: 1.47%)", "format": "functional"}, "NCI-H1299 [2]": {"system": "NCI-H1299", "test": "Induction of mitochondria-derived paraptosis in human NCI-H1299 cells assessed as reduction in intensity of mitochondria fluorescence up to 24 hrs by Mito-Tracker staining based fluorescence microscopy", "format": "functional, cell-based", "summary_of_the_method": "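Mitochondrial fluorescence. After treatment for the indicated times, cells were stained with Mito-Tracker Red (100 nM) and 10 000 cells per sample were analysed by flow cytometry. Cells with decreased red fluorescence were gated as \"pale\" cells.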"}, "NCI-H1299 [3]": {"system": "NCI-H1299", "test": "Induction of ROS generation in human NCI-H1299 cells after 1 hr by DCFH-DA staining based flow cytometry relative to untreated control", "format": "functional", "summary_of_the_method": "(§1)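 ROS by flow cytometry. Cells were exposed for the indicated times, then stained with DCFH-DA (10 μM). DCF mean fluorescence intensity was compared with untreated control. Mean ± SD, n = 3.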"}, "A549 [4]": {"system": "A549", "test": "Induction of cytoplasmic vacuolization in human A549 cells at 10 uM treated for 3 hrs after pre-treatment with pan-caspase inhibitor Z-VAD-FMK for 1 hr by optical microscopy", "format": "functional, cell-based", "summary_of_the_method": "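Caspase-inhibitor morphology. Cells were treated with DMSO, 20 μM Z-VAD-FMK, 10 μM compound, or the combinations for 3 h, then imaged by optical microscopy.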"}, "A549 [5]": {"system": "A549", "test": "Induction of cytoplasmic vacuolization in human A549 cells", "format": "functional, cell-based"}, "NCI-H1299 [6]": {"system": "NCI-H1299", "test": "Cytotoxicity in human NCI-H1299 cells assessed as reduction in cell viability at 5 uM incubated for 24 hrs in presence of pan-caspase inhibitor Z-VAD-FMK by MTT assay", "format": "functional, cell-based"}, "NCI-H1299 [7]": {"system": "NCI-H1299", "test": "Induction of apoptosis in human NCI-H1299 cells assessed as induction of PARP cleavage at 2.5 to 10 uM incubated for 24 hrs by Western blot analysis", "format": "functional, cell-based", "summary_of_the_method": "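Western blot. Cells were cultured overnight in six-well plates, then exposed to various concentrations for 24 h before immunoblotting.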"}, "A549 [8]": {"system": "A549", "test": "Induction of mitochondria-derived paraptosis in human A549 cells assessed as induction of HMGB1 translocation from nucleus to cytoplasm at 10 uM incubated for 24 hrs by immunofluorescence staining", "format": "functional, cell-based", "summary_of_the_method": "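HMGB1 immunofluorescence. Cells were treated at 10 μM for 24 h, fixed in 4% paraformaldehyde for 30 min, permeabilised with 0.3% Triton X-100 for 15 min and blocked with 5% BSA for 30 min. Anti-HMGB1 was applied at 4 °C overnight and the secondary antibody at 37 °C for 1 h. Nuclei were counterstained with DAPI and cells imaged by confocal microscopy.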"}, "NCI-H1299 [9]": {"system": "NCI-H1299", "test": "Induction of apoptosis in human NCI-H1299 cells assessed as necrotic cells at 10 uM by annexinV-FITC and propidium iodide staining based flow cytometric analysis (reference value: 3.17%)", "format": "functional"}, "A549 [10]": {"system": "A549", "test": "Induction of ROS generation in human A549 cells by DCFH-DA staining based flow cytometry", "format": "functional, cell-based", "settings": "TDE = time-dependent effect", "summary_of_the_method": "as §1"}, "A549 [11]": {"system": "A549", "test": "Induction of ROS generation in human A549 cells after 1 hr by DCFH-DA staining based flow cytometry relative to untreated control", "format": "functional", "summary_of_the_method": "as §1"}, "A549 [12]": {"system": "A549", "test": "Cytotoxicity in human A549 cells assessed as reduction in cell viability at 5 uM incubated for 24 hrs in presence of pan-caspase inhibitor Z-VAD-FMK by MTT assay", "format": "functional, cell-based"}, "NCI-H1299 [13]": {"system": "NCI-H1299", "test": "Induction of apoptosis in human NCI-H1299 cells assessed as necrotic cells at 20 uM by annexinV-FITC and propidium iodide staining based flow cytometric analysis (reference value: 3.17%)", "format": "functional"}, "SMMC-7721": {"system": "SMMC-7721", "test": "Cytotoxicity in human SMMC7721 cells assessed as reduction in cell viability incubated for 48 hrs by MTT assay", "format": "functional, cell-based", "settings": "SMMC-7721, 48 h", "summary_of_the_method": "(§2)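 MTT viability. U251 and NCI-H1299 were grown in DMEM, the other lines in RPMI 1640, each with 10% FBS, penicillin and streptomycin, at 37 °C in 5% CO2. Cells were seeded in 96-well plates overnight and exposed to a range of concentrations. MTT (5 mg/mL) was added for 4 h, formazan was dissolved in DMSO and absorbance read at 570 nm. Three independent experiments.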"}, "NCI-H1299 [14]": {"system": "NCI-H1299", "test": "Induction of mitochondria-derived paraptosis in human NCI-H1299 cells assessed as formation of fusion among swollen mitochondria after 6 to 24 hrs by Mito-Tracker staining based fluorescence microscopy", "format": "functional, cell-based", "summary_of_the_method": "(§3)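 Live-cell imaging. Treated cells on coverslips were stained with Mito-Tracker Red (100 nM) at 37 °C for 30 min, washed three times with PBS and stained with Hoechst 33342 (10 μg/mL) for 15 min. Images were taken by confocal or fluorescence microscopy at the indicated times.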"}, "A549 [15]": {"system": "A549", "test": "Induction of mitochondria-derived paraptosis in human A549 cells assessed as formation of fusion among swollen mitochondria after 6 to 24 hrs by Mito-Tracker staining based fluorescence microscopy", "format": "functional, cell-based", "summary_of_the_method": "as §3"}, "SW-620": {"system": "SW-620", "test": "Cytotoxicity in human SW620 cells assessed as reduction in cell viability incubated for 48 hrs by MTT assay", "format": "functional, cell-based", "settings": "SW-620, 48 h", "summary_of_the_method": "as §2"}, "HT-29": {"system": "HT-29", "test": "Cytotoxicity in human HT-29 cells assessed as reduction in cell viability incubated for 48 hrs by MTT assay", "format": "functional, cell-based", "settings": "HT-29, 48 h", "summary_of_the_method": "as §2"}, "MCF7": {"system": "MCF7", "test": "Cytotoxicity in human MCF7 cells assessed as reduction in cell viability incubated for 48 hrs by MTT assay", "format": "functional, cell-based", "settings": "MCF7, 48 h", "summary_of_the_method": "as §2"}, "NCI-H1299 [16]": {"system": "NCI-H1299", "test": "Induction of apoptosis in human NCI-H1299 cells assessed as early apoptotic cells at 10 uM by annexinV-FITC and propidium iodide staining based flow cytometric analysis (reference value: 1.26%)", "format": "functional"}, "A549 [17]": {"system": "A549", "test": "Induction of apoptosis in human A549 cells assessed as early apoptotic cells at 20 uM by annexinV-FITC and propidium iodide staining based flow cytometric analysis (reference value: 1.47%)", "format": "functional"}, "A549 [18]": {"system": "A549", "test": "Induction of mitochondria-derived paraptosis in human A549 cells assessed as formation of fluorescent vacuoles after 3 hrs by Mito-Tracker staining based fluorescence microscopy", "format": "functional, cell-based", "summary_of_the_method": "as §3"}, "NCI-H1299 [19]": {"system": "NCI-H1299", "test": "Induction of apoptosis in human NCI-H1299 cells assessed as early apoptotic cells at 20 uM by annexinV-FITC and propidium iodide staining based flow cytometric analysis (reference value: 1.26%)", "format": "functional"}, "KB": {"system": "KB", "test": "Cytotoxicity in human KB cells assessed as reduction in cell viability incubated for 48 hrs by MTT assay", "format": "functional, cell-based", "summary_of_the_method": "as §2"}, "HepG2": {"system": "HepG2", "test": "Cytotoxicity in human HepG2 cells assessed as reduction in cell viability incubated for 48 hrs by MTT assay", "format": "functional, cell-based", "settings": "HepG2, 48 h", "summary_of_the_method": "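MTT viability. Cells were seeded in 96-well plates overnight and exposed to a range of concentrations. MTT (5 mg/mL) was added for 4 h, formazan was dissolved in DMSO and absorbance read at 570 nm. Three independent experiments.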"}, "A549 [20]": {"system": "A549", "test": "Induction of cytoplasmic vacuolization in human A549 cells at 10 uM measured within 3 hrs by optical microscopy", "format": "functional, cell-based", "summary_of_the_method": "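Morphology. A549 or NCI-H1299 cells were treated at 10 μM and vacuole formation was followed by optical microscopy at the indicated times.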"}, "A549 [21]": {"system": "A549", "test": "Induction of apoptosis in human A549 cells assessed as necrotic cells at 10 uM by annexinV-FITC and propidium iodide staining based flow cytometric analysis (reference value: 1.44%)", "format": "functional"}, "A549 [22]": {"system": "A549", "test": "Induction of apoptosis in human A549 cells assessed as necrotic cells at 20 uM by annexinV-FITC and propidium iodide staining based flow cytometric analysis (reference value: 1.44%)", "format": "functional"}}, "note": "The source made the active and inactive calls. No cut-off for these calls is given here.", "data": [{"smiles": "COC(=O)c1c(CCc2ccccc2)cc(O)c(CC=C(C)C)c1O", "values": [{"measurement": "Activity", "setting": "A549 [1]", "result": 0.75, "unit": "%"}, {"measurement": "Activity", "setting": "NCI-H1299 [2]", "result": "Active"}, {"measurement": "fold change (FC)", "setting": "NCI-H1299 [3]", "result": 30}, {"measurement": "Activity", "setting": "A549 [4]", "result": "Active"}, {"measurement": "Activity", "setting": "A549 [5]", "result": "Active"}, {"measurement": "Activity", "setting": "NCI-H1299 [6]", "result": "Active"}, {"measurement": "Activity", "setting": "NCI-H1299 [7]", "result": "inactive"}, {"measurement": "Activity", "setting": "A549 [8]", "result": "Active"}, {"measurement": "Activity", "setting": "NCI-H1299 [9]", "result": 3.75, "unit": "%"}, {"measurement": "Activity", "setting": "A549 [10]", "result": "Tde"}, {"measurement": "fold change (FC)", "setting": "A549 [11]", "result": 20}, {"measurement": "Activity", "setting": "A549 [12]", "result": "Active"}, {"measurement": "Activity", "setting": "NCI-H1299 [13]", "result": 3.49, "unit": "%"}, {"measurement": "IC50", "setting": "SMMC-7721", "result": 8.6, "unit": "µM"}, {"measurement": "Activity", "setting": "NCI-H1299 [14]", "result": "Active"}, {"measurement": "Activity", "setting": "A549 [15]", "result": "Active"}, {"measurement": "IC50", "setting": "SW-620", "result": 6.3, "unit": "µM"}, {"measurement": "IC50", "setting": "HT-29", "result": 5, "unit": "µM"}, {"measurement": "IC50", "setting": "MCF7", "result": 10.2, "unit": "µM"}, {"measurement": "Activity", "setting": "NCI-H1299 [16]", "result": 0.57, "unit": "%"}, {"measurement": "Activity", "setting": "A549 [17]", "result": 2.44, "unit": "%"}, {"measurement": "Activity", "setting": "A549 [18]", "result": "Active"}, {"measurement": "Activity", "setting": "NCI-H1299 [19]", "result": 1.11, "unit": "%"}, {"measurement": "IC50", "setting": "KB", "result": 6.7, "unit": "µM"}, {"measurement": "IC50", "setting": "HepG2", "result": 6.3, "unit": "µM"}, {"measurement": "Activity", "setting": "A549 [20]", "result": "Active"}, {"measurement": "Activity", "setting": "A549 [21]", "result": 2.02, "unit": "%"}, {"measurement": "Activity", "setting": "A549 [22]", "result": 1.73, "unit": "%"}]}]}
